Measurements published in ChEMBL document CHEMBL1795235, “Quercetin diacylglycoside analogues showing dual inhibition of DNA gyrase and topoisomerase IV as novel antibacterial agents” (J Med Chem, 2011).
Values after ≈ are worked out from the molar mass of the structure shown.

Key:
[1] = tested on: Staphylococcus aureus; experiment: Antibacterial activity against methicillin-susceptible Staphylococcus aureus 209P after 24 hrs by microdilution method; type: functional
Summary of the method: (§1)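 Broth microdilution in Mueller-Hinton broth with 0.85% NaCl, inoculum about 10^5 CFU per 100 μL. Compounds were diluted in water from 25.6 mg/mL stocks to final 2-fold series of 0.062–128 μg/mL. Plates were incubated 24 h at 35 °C. MIC was the lowest concentration at which all triplicate wells were clear, from three independent determinations.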

[2] = tested on: Enterococcus; experiment: Antibacterial activity against vancomycin resistant Enterococcus FN-1 after 24 hrs by microdilution method; type: functional; conditions: FN-1, 24 h; summary of the method: as §1
[3] = tested on: Enterococcus; experiment: Antibacterial activity against vancomycin resistant Enterococcus NCTC 12201 after 24 hrs by microdilution method; type: functional; conditions: NCTC 12201, 24 h; summary of the method: as §1
[4] = tested on: Staphylococcus aureus; experiment: Antibacterial activity against vancomycin-intermediate Staphylococcus aureus Mu50 after 24 hrs by microdilution method; type: functional; conditions: Mu50, 24 h; summary of the method: as §1
[5] = tested on: Staphylococcus aureus; experiment: Antibacterial activity against methicillin-resistant Staphylococcus aureus OM481 after 24 hrs by microdilution method; type: functional; conditions: OM481, 24 h; summary of the method: as §1
[6] = tested on: Staphylococcus aureus; experiment: Antibacterial activity against methicillin-resistant Staphylococcus aureus OM584 after 24 hrs by microdilution method; type: functional; conditions: OM584, 24 h; summary of the method: as §1
[7] = tested on: Staphylococcus aureus; experiment: Antibacterial activity against methicillin-resistant Staphylococcus aureus N315 after 24 hrs by microdilution method; type: functional; conditions: N315, 24 h; summary of the method: as §1
[8] = tested on: Staphylococcus aureus; experiment: Antibacterial activity against methicillin-resistant Staphylococcus aureus COL after 24 hrs by microdilution method; type: functional; summary of the method: as §1
[9] = tested on: Streptococcus pneumoniae; experiment: Antibacterial activity against Streptococcus pneumoniae R6 after 24 hrs by microdilution method; type: functional; conditions: R6, 24 h
Summary of the method: (§2)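 Broth microdilution in Mueller-Hinton broth with 0.85% NaCl, inoculum about 10^5 CFU per 100 μL. Compounds diluted from 25.6 mg/mL stocks in water to 2-fold series, final 0.062–128 μg/mL. […] Three independent determinations.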

[10] = Inhibition of Staphylococcus aureus DNA Topoisomerase 4-mediated decatenation of kDNA after 30 mins by densitometry
Summary of the method: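 Purchased S. aureus topoIV, one unit with 200 ng kDNA, 37 °C, 30 min. Products resolved on 1.0% agarose in TAE. IC50 of decatenation from densitometry by interpolation equation, at least three determinations.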

[11] = Inhibition of Escherichia coli DNA topoisomerase 4 subunit ParC/DNA topoisomerase 4 subunit ParE-mediated decatenation of kDNA by densitometry
Summary of the method: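 Purchased E. coli topoIV kit enzyme, one unit with 200 ng kDNA, 37 °C, 30 min. Buffer: 50 mM HEPES-KOH pH 7.6, 5 mM magnesium acetate, 100 mM potassium glutamate, 10 mM DTT, 1 mM ATP, 40% glycerol. Gel on 1.0% agarose in TAE. IC50 of decatenation from densitometry by interpolation equation, at least three determinations.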

[12] = tested on: Pseudomonas aeruginosa; experiment: Antibacterial activity against Pseudomonas aeruginosa PAO1 after 24 hrs by microdilution method; type: functional; conditions: PAO1, 24 h; summary of the method: as §2
[13] = tested on: Escherichia coli; experiment: Antibacterial activity against Escherichia coli K-12 after 24 hrs by microdilution method; type: functional; conditions: K-12, 24 h; summary of the method: as §2
[14] = Inhibition of Escherichia coli DNA gyrase assessed as inhibition of pBR322 supercoiling by densitometry
Summary of the method: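 One unit of E. coli gyrase with 0.5 μg relaxed pBR322 DNA, 37 °C, 30 min. Stopped with sucrose/EDTA dye, run on 1.0% agarose in TAE. IC50 from densitometry via log-interpolation equation.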

In the case of `O=C(CCc1ccc(F)cc1)O[C@H]1[C@H](Oc2c(-c3ccc(O)c(O)c3)oc3cc(O)cc(O)c3c2=O)O[C@H](CO)[C@@H](O)[C@@H]1OC(=O)CCc1ccc(F)cc1`, the MIC [1] is reported as 0.25 µg/mL (≈ 0.327 µM), the MIC [2] is reported as 1 µg/mL (≈ 1.31 µM) and the MIC [3] is reported as 1 µg/mL (≈ 1.31 µM). The MIC [4] was 1 µg/mL (≈ 1.31 µM), the MIC [5] was 2 µg/mL (≈ 2.62 µM) and the MIC [6] was 2 µg/mL (≈ 2.62 µM). The MIC [7] was 0.25 µg/mL (≈ 0.327 µM), the MIC [8] was 1 µg/mL (≈ 1.31 µM) and the MIC [9] was 0.5 µg/mL (≈ 0.654 µM). It also gave an IC50 [10] of 690 nM and an IC50 [11] of 10400 nM.

For `CCOc1ccc(C(=O)OC[C@H]2O[C@@H](Oc3c(-c4ccc(O)c(O)c4)oc4cc(O)cc(O)c4c3=O)[C@H](OC(=O)c3ccc(OCC)cc3)[C@@H](O)[C@H]2O)cc1`, the MIC [1] was 4 µg/mL (≈ 5.26 µM), the MIC [2] was 8 µg/mL (≈ 10.5 µM) and the MIC [3] was 8 µg/mL (≈ 10.5 µM). For the same compound, the MIC [4] was 4 µg/mL (≈ 5.26 µM), the MIC [5] was 4 µg/mL (≈ 5.26 µM) and the MIC [6] was 4 µg/mL (≈ 5.26 µM). The MIC [7] was 8 µg/mL (≈ 10.5 µM), the MIC [8] was 16 µg/mL (≈ 21 µM) and the MIC [9] was 4 µg/mL (≈ 5.26 µM). The MIC [12] was > 128 µg/mL, the MIC [13] was > 128 µg/mL and the IC50 [14] was 430 nM. For the same compound, the IC50 [10] was 1780 nM and the IC50 [11] was 11300 nM.

For `O=c1c(O)c(-c2ccc(O)c(O)c2)oc2cc(O)cc(O)c12` [QUERCETIN], the MIC [1] was > 128 µg/mL, the MIC [2] was > 128 µg/mL and the MIC [3] was > 128 µg/mL. The MIC [4] was > 128 µg/mL, the MIC [5] was > 128 µg/mL and the MIC [6] was > 128 µg/mL. For the same compound, the MIC [7] was > 128 µg/mL, the MIC [8] was > 128 µg/mL and the MIC [9] was > 128 µg/mL. For the same compound, the MIC [12] was > 128 µg/mL, the MIC [13] was 64 µg/mL (≈ 212 µM) and the IC50 [14] was 140 nM. It also gave an IC50 [11] of 6420 nM.

In the case of `CCOc1ccc(CCC(=O)O[C@H]2[C@H](Oc3c(-c4ccc(O)c(O)c4)oc4cc(O)cc(O)c4c3=O)O[C@H](CO)[C@@H](O)[C@@H]2OC(=O)CCc2ccc(OCC)cc2)cc1`, the MIC [1] is reported as 1 µg/mL (≈ 1.22 µM), the MIC [2] is reported as 2 µg/mL (≈ 2.45 µM) and the MIC [3] is reported as 4 µg/mL (≈ 4.9 µM). It also gave an MIC [4] of 1 µg/mL (≈ 1.22 µM), an MIC [5] of 2 µg/mL (≈ 2.45 µM) and an MIC [6] of 2 µg/mL (≈ 2.45 µM). The MIC [7] was 1 µg/mL (≈ 1.22 µM), the MIC [8] was 4 µg/mL (≈ 4.9 µM) and the MIC [9] was 1 µg/mL (≈ 1.22 µM). For the same compound, the IC50 [10] was 3020 nM and the IC50 [11] was > 12000 nM.

For `CN[C@H](CC(C)C)C(=O)N[C@H]1C(=O)N[C@@H](CC(N)=O)C(=O)N[C@H]2C(=O)N[C@H]3C(=O)N[C@H](C(=O)N[C@H](C(=O)O)c4cc(O)cc(O)c4-c4cc3ccc4O)[C@H](O)c3ccc(c(Cl)c3)Oc3cc2cc(c3O[C@@H]2O[C@H](CO)[C@@H](O)[C@H](O)[C@H]2O[C@H]2C[C@](C)(N)[C@H](O)[C@H](C)O2)Oc2ccc(cc2Cl)[C@H]1O` [VANCOMYCIN], the MIC [1] was 0.25 µg/mL (≈ 0.173 µM), the MIC [2] was > 128 µg/mL and the MIC [3] was > 128 µg/mL. It also gave an MIC [4] of 8 µg/mL (≈ 5.52 µM), an MIC [5] of 0.25 µg/mL (≈ 0.173 µM) and an MIC [6] of 0.25 µg/mL (≈ 0.173 µM). The MIC [7] was 0.25 µg/mL (≈ 0.173 µM), the MIC [8] was 0.25 µg/mL (≈ 0.173 µM) and the MIC [9] was 0.25 µg/mL (≈ 0.173 µM).

Compound `CCOc1ccc(C(=O)O[C@H]2[C@H](Oc3c(-c4ccc(O)c(O)c4)oc4cc(O)cc(O)c4c3=O)O[C@H](CO)[C@@H](O)[C@@H]2OC(=O)c2ccc(OCC)cc2)cc1` has an MIC [1] of 1 µg/mL (≈ 1.31 µM), an MIC [2] of 2 µg/mL (≈ 2.63 µM) and an MIC [3] of 4 µg/mL (≈ 5.26 µM). It also gave an MIC [4] of 1 µg/mL (≈ 1.31 µM), an MIC [5] of 2 µg/mL (≈ 2.63 µM) and an MIC [6] of 2 µg/mL (≈ 2.63 µM). The MIC [7] was 1 µg/mL (≈ 1.31 µM), the MIC [8] was 4 µg/mL (≈ 5.26 µM) and the MIC [9] was 1 µg/mL (≈ 1.31 µM). It also gave an IC50 [10] of 1980 nM and an IC50 [11] of 11000 nM.

`CC(=O)OC[C@H]1O[C@@H](Oc2c(-c3ccc(O)c(O)c3)oc3cc(O)cc(O)c3c2=O)[C@H](OC(C)=O)[C@@H](OC(C)=O)[C@H]1OC(C)=O` showed an MIC [1] of 64 µg/mL (≈ 101 µM), an MIC [2] of 32 µg/mL (≈ 50.6 µM) and an MIC [3] of 32 µg/mL (≈ 50.6 µM). The MIC [4] was 64 µg/mL (≈ 101 µM), the MIC [5] was 32 µg/mL (≈ 50.6 µM) and the MIC [6] was 32 µg/mL (≈ 50.6 µM). It also gave an MIC [7] of 64 µg/mL (≈ 101 µM), an MIC [8] of 128 µg/mL (≈ 202 µM) and an MIC [9] of 64 µg/mL (≈ 101 µM). For the same compound, the MIC [12] was > 128 µg/mL and the MIC [13] was > 128 µg/mL.

`Cc1ccc(CCC(=O)OC[C@H]2O[C@@H](Oc3c(-c4ccc(O)c(O)c4)oc4cc(O)cc(O)c4c3=O)[C@H](OC(=O)CCc3ccc(C)cc3)[C@@H](O)[C@H]2O)cc1` gave an MIC [1] of 0.25 µg/mL (≈ 0.33 µM), an MIC [2] of 0.5 µg/mL (≈ 0.661 µM) and an MIC [3] of 0.5 µg/mL (≈ 0.661 µM). It also gave an MIC [4] of 0.5 µg/mL (≈ 0.661 µM), an MIC [5] of 0.25 µg/mL (≈ 0.33 µM) and an MIC [6] of 0.25 µg/mL (≈ 0.33 µM). It also gave an MIC [7] of 0.25 µg/mL (≈ 0.33 µM), an MIC [8] of 1 µg/mL (≈ 1.32 µM) and an MIC [9] of 0.25 µg/mL (≈ 0.33 µM). For the same compound, the MIC [12] was > 128 µg/mL, the MIC [13] was > 128 µg/mL and the IC50 [14] was 2090 nM. The IC50 [10] was 1490 nM and the IC50 [11] was 9460 nM.

In the case of `O=c1c(O[C@@H]2O[C@H](CO)[C@H](O)[C@H](O)[C@H]2O)c(-c2ccc(O)c(O)c2)oc2cc(O)cc(O)c12` [HYPEROSIDE], the MIC [1] is reported as > 128 µg/mL, the MIC [2] is reported as > 128 µg/mL and the MIC [3] is reported as > 128 µg/mL. The MIC [4] was > 128 µg/mL, the MIC [5] was > 128 µg/mL and the MIC [6] was > 128 µg/mL. For the same compound, the MIC [7] was > 128 µg/mL, the MIC [8] was > 128 µg/mL and the MIC [9] was > 128 µg/mL. For the same compound, the MIC [12] was 32 µg/mL (≈ 68.9 µM), the MIC [13] was 16 µg/mL (≈ 34.5 µM) and the IC50 [14] was 100 nM. The IC50 [10] was 70 nM and the IC50 [11] was 3070 nM.
